Assay outcomes: PubChem, The Scripps Research Institute Molecular Screening Center
The list is not random: actives were taken first. Their share in the collection is about 2.3%.
Tn6 DDE FP – DD(E)-Tn6 binding inhibition, primary FP screen | P02675 | Fibrin DD(E) TRITC-Tn6 fluorescence polarization displacement | inhibition, % at 8.3 µM | 370,000 compounds, 0.21% hits;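 active means inhibition above a per-campaign cutoff: mean of compounds within control limits plus 3 SD, cut at about 15% in these data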
PLC-beta3 inh – PLC-beta3 (human) inhibition, primary screen; Purified PLC-beta3, fluorogenic substrate, fluorescence; inhibition, % at 12.2 µM; Q01970; 370,000 compounds, 0.18% hits; in the data active means inhibition above about 11%
ADAM17 inh – inhibits human ADAM17; P78536; 370,000 compounds, 0.83% hits; inhibition, % at 6.95 µM; recombinant ADAM17, EDANS/DABCYL FRET peptide cleavage;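 active means inhibition above the mean of compounds lying between control limits plus 3 SD, set per campaign, cut at about 8.5% in these data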
DDE Tn7 FP inh – disrupts Tn7 cyclic peptide binding to fibrin D-Dimer-E complex; inhibition, % at 8.3 µM; 370,000 compounds, 0.13% hits; FP displacement of FITC-Tn7 peptide from fibrin DD(E); 0% = median of compound wells per plate;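 active means inhibition above the mean of compounds falling within the control limits plus 3 SD of them, cut at about 14% in these data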
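Test system: human clot-derived fibrin DD(E) complex / Quantity: 2 µM final DD(E) protein / Incubation: 10 min plus 3 h, room temperature / Measured by: fluorescence polarization / Benchmarks: high control of 10 µM Aha-Tn7 peptide / Replicates: singlicate testing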
ADAM10 inh – inhibitors of human ADAM10; inhibition, % at 7 µM; 370,000 compounds, 0.62% hits; O14672; recombinant ADAM10, EDANS/DABCYL FRET peptide cleavage, 3 h; AID 720582;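 active means inhibition above a per-campaign cutoff equal to the mean of compounds falling between control-based bounds plus 3 SD, cut at about 20% in these data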
PLC-gamma1 inh – inhibitors of human phospholipase C gamma1 | P19174 | AID 720700 | inhibition, % at 12.2 µM | 370,000 compounds, 0.84% hits | purified PLC-gamma1, fluorogenic substrate, fluorescence
PLCgamma1 ctr – inhibits human PLC-gamma1 in PLC-beta3 counter-screen; shares compounds with PLC-gamma1 inh; 3,300 compounds, 3.1% hits; inhibition, % at 12.3 µM; purified PLC-gamma1, fluorogenic substrate, fluorescence; AID 743258
PLCb3 confirm – confirmation of human PLC-beta3 inhibitors; shares compounds with PLC-gamma1 inh; purified PLC-beta3, fluorogenic substrate fluorescence; inhibition, % at 12.3 µM; 3,300 compounds, 1% hits; AID 743261; in the data active means inhibition above about 11%
Of the large screens only hits and unclear results are named; the others gave an inactive call (follow-up assays come after a bar, where shown). Unless noted, no stated cut-off is given here; in the data, active means inhibition above about 9.5%; inactive means the rest.

COc1ccnc2c1c(=O)n(Cc1ccc(Cl)cc1Cl)c(=O)n2C	PLC-gamma1 inh 9.8 | PLCgamma1 ctr inactive | PLCb3 confirm inactive
O=C1CCCC(O)=C1N=Nc1ccc(C(=O)O)cc1	PLC-gamma1 inh 13 | PLCgamma1 ctr inactive | PLCb3 confirm inactive
Cc1ccc(-n2nnnc2SCC(=O)Nc2ccccc2N2CCCCC2)cc1C	none
O=C(Nc1cccc(Cl)c1)Nc1cc(S(=O)(=O)N2CCOCC2)ccc1N1CCCC1	PLC-gamma1 inh 11 | PLCgamma1 ctr inactive | PLCb3 confirm inactive
O=C(N[C@@H]1C[C@@H]2O[C@@H](CO)CC[C@@H]2O[C@@H]1CCc1ccc(-c2ccccc2)cc1)c1cnccn1	none
COC(=O)[C@@]12CCCCC3=C1N(CCC3)C(=O)[C@H]2CC(=O)N1CCN(C(=O)c2ccco2)CC1	none
Clc1nnc(Cl)c2c1ncn2Cc1ccccc1	PLC-gamma1 inh 11 | PLCgamma1 ctr inactive | PLCb3 confirm inactive
Clc1cccc(Cl)c1OCCCCN1CCCCC1	PLC-gamma1 inh 12 | PLCgamma1 ctr inactive | PLCb3 confirm inactive
CSc1nc(N)c(C(=O)NC2CCCCC2)s1	PLC-gamma1 inh 12 | PLCgamma1 ctr 9.6 | PLCb3 confirm inactive
CCN(CC)CCNC(=O)c1cc(-c2ccco2)nc2ccccc12	none
Cn1c(SC/C=C/c2ccccc2)nnc1-c1cccnc1	PLC-gamma1 inh 12 | PLCgamma1 ctr inactive | PLCb3 confirm inactive
Cc1nc(SCC(O)CCl)c([N+](=O)[O-])[nH]1 (centres undefined)	PLC-beta3 inh 13, PLC-gamma1 inh 11 | PLCgamma1 ctr inactive | PLCb3 confirm inactive
Fc1ccccc1NC(=S)N1CCN(c2ccccn2)CC1	PLC-gamma1 inh 10 | PLCgamma1 ctr inactive | PLCb3 confirm inactive
O=C(CN1C2=NCCCN2c2ccccc21)c1ccc([N+](=O)[O-])cc1	PLC-gamma1 inh 9.6 | PLCgamma1 ctr inactive | PLCb3 confirm inactive
NC(=O)CC(NC(=O)Cc1cccc2ccccc12)c1ccc(N2CCCCCC2)c([N+](=O)[O-])c1 (centres undefined)	PLC-beta3 inh 13, PLC-gamma1 inh 14 | PLCgamma1 ctr 10 | PLCb3 confirm inactive
CC(=O)Nc1ccc(CNc2nc(NC(C)C)nc3ccsc23)cc1	PLC-gamma1 inh 11 | PLCgamma1 ctr inactive | PLCb3 confirm inactive
COc1cccc(N2CCN(CC(=O)NCc3cccc(OC)c3OC)CC2)c1	none
O=C1NC[C@@H](CCCCN2CCN(CC3CCCCC3)C(=O)C2=O)N(Cc2ccccc2)C1=O	none
CCCc1cn(-c2ccc3c(c2)[C@@]2(CC(=O)N(C)C2c2ccccc2)C(=O)N3CC(C)C)nn1 (some centres undefined)	none
O=C1OCCN1C(=O)[C@H]1[C@H](c2ccccc2)C(c2cccc(Cl)c2)=NN1c1ccc(Br)cc1	none
COC(=O)c1ccc(NC(=O)CN2CCN(c3ccccc3)CC2)cc1	PLC-gamma1 inh 12 | PLCgamma1 ctr inactive | PLCb3 confirm inactive
O=C(COc1ccc(C(=O)O)cc1)Nc1cccc(C(F)(F)F)c1	none
O=C(CN1CCCc2ccccc21)NCc1ccccc1F	none
CCOc1ccccc1NC(=S)N(CCCN1CCOCC1)Cc1cn(C)c2ccccc12	PLC-gamma1 inh 14 | PLCgamma1 ctr inactive | PLCb3 confirm inactive
Cc1ccccc1NC(=O)C(C)Sc1nnc(CN2CCCC2)n1Cc1ccccc1 (centres undefined)	PLC-gamma1 inh 10 | PLCgamma1 ctr inactive | PLCb3 confirm inactive
COc1ccc(C2C(C(=O)N3CCN(C=O)CC3)CC(=O)N2c2ccc(OC)cc2)cc1 (centres undefined)	none
CC(C)NC(=S)N/N=C/c1cccs1	PLC-gamma1 inh 11 | PLCgamma1 ctr inactive | PLCb3 confirm inactive
CCOC(=O)[C@]12CCCCC/C=C\1N(CCc1ccc(Cl)cc1)C(=O)[C@H]2CC(=O)NCCCOC	none
c1ccc(-c2c[nH]c3ccc(OCCN4CCOCC4)c(-c4ccccc4)c23)cc1	none
O=C1C=C(NCc2ccc(Cl)cc2)CC(c2ccco2)C1 (centres undefined)	PLC-gamma1 inh 11 | PLCgamma1 ctr inactive | PLCb3 confirm inactive
O=c1c2cc3cc4c(cc3nc2ncn1CCc1ccccc1)OCO4	none
